This is an account of results in PMC4160068 (ACS chemical biology, 2014).

In data set [1] the test system is A375 and SKMEL5 parental cells. The data set can be described thus: MTS viability of parental BRAF-mutant melanoma cells under PLX4032. The class given is cell-based. As to conditions: concentrations in which PLX-R derivative lines grew.
The target in another data set is PKCδ (Homo sapiens, UniProt Q05655). The experiment in a line: In vitro kinase assay, PKCδ. The format is biochemical.
Chain of PKCδ (Q05655 whole entry): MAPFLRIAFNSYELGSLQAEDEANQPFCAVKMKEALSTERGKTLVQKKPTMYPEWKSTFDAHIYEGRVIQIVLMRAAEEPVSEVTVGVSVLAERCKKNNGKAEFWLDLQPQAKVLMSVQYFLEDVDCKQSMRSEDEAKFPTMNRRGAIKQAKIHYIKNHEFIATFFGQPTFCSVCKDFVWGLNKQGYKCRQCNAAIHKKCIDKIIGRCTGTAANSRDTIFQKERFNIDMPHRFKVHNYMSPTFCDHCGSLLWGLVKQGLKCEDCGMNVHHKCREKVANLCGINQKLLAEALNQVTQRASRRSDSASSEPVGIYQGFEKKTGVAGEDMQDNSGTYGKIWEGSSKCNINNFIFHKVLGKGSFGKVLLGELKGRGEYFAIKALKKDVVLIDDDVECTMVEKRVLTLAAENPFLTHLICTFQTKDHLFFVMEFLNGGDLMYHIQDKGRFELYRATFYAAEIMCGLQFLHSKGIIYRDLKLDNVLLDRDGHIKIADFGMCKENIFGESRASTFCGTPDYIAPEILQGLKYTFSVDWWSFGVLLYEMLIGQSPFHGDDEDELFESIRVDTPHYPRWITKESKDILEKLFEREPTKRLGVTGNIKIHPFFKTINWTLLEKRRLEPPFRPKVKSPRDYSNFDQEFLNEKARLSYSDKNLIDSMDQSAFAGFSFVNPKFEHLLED
Data set [2] concerns melanoma cell lines with NRAS mutations (SBcl2, FM6, SKMEL2, WM1366, WM1361A, WM852). The experiment in a line: MTS cell survival assay in NRAS-mutant melanoma lines. As to conditions: 24, 48, 72 hr. The class given is cell-based. In short, it runs like this:
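Cell lines carrying NRAS Q61 mutations (SBcl2, FM6, SKMEL2, WM1366, WM1361A, WM852) exposed to test compounds at 2 or 5 µM, or 0.2 or 0.5 µM (0.1 and 2 µM also in SBcl2). MTS read at 24, 48 and 72 hr. Controls: DMSO vehicle and 2 µM negative control compound. Mean of triplicates ± SD; p versus DMSO at 72 hr.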

The next data set concerns SBcl2 melanoma cells. The data set can be described thus: Clonogenic colony assay. The class given is cell-based. The following applies: SBcl2, 1 µM, 48 hr of drug exposure, then 8 days without inhibitor. In short, it runs like this:
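SBcl2 cells exposed to test compound at 1 µM for 0, 12, 24 or 48 hr. Equal numbers of viable cells from each condition then replated at low density and grown 8 days in inhibitor-free medium. Colony-forming ability compared across exposure times.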

Data set [3] has as its system caspase 3/7 in SBcl2 cells. The experiment in a line: Caspase 3/7 activity assay. The class given is cell-based. The following applies: SBcl2, 5 µM, 24 hr.
A further data set relates to SBcl2 cells. The experiment in a line: DNA fragmentation. As to conditions: 24 hr. The format is cell-based. In short, it runs like this: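 SBcl2 cells treated 24 hr with test compound (5 or 0.5 µM) alone, or at 0.5 µM together with pan-caspase inhibitor Z-VAD-FMK (100 µM). Sub-G1 (fragmented DNA) fraction measured by flow cytometry. Mean of duplicates with SD.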
The conditions of data set [4]: cited from earlier work.
In the next data set the test system is mice. As to conditions: administered orally or intraperitoneally to mice; cited from earlier work.
Data set [5] concerns normal primary cells or cell lines. The following applies: at the concentrations employed herein; cited from earlier work.
Data set [6] relates to cancer cells with activation of RAS or RAS signaling. The data set can be described thus: "Ras-specific" cytotoxicity.
Data set [7] relates to MKK4-JNK-H2AX pathway in SBcl2 cells. The data set can be described thus: Immunoblot analysis of JNK pathway signaling. The format is cell-based. The following applies: pre-treatment 50 µM, data not shown.

On to `CCCS(=O)(=O)Nc1ccc(F)c(C(=O)c2c[nH]c3ncc(-c4ccc(Cl)cc4)cc23)c1F` [PLX4032, vemurafenib], for which the “Cytotoxicity to parental cells” value in data set [1] is “cytotoxic”.
Consider `CC(=O)c1c(O)c(C)c(O)c(Cc2c(O)c3c(c(C(=O)/C=C/c4ccccc4)c2O)OC(C)(C)C=C3)c1O` [Rottlerin, rottlerin], for which the IC50 (as a rule, the midpoint of a concentration-inhibition curve) at PKCδ (PKCδ IC50, in vitro kinase assay) lay within 3 to 5 µM. In addition, on PKCδ (PKCδ over PKCα), the “PKCδ/PKCα Selectivity” value is 28-fold. The “Cell proliferation (MTS)” value in data set [2] (2 µM) was “intermediate inhibitory effects”; in data set [2] (5 µM), “consistently inhibited proliferation of all cell lines”. Moreover, the “Reduction in the number of colonies” value in the data set with SBcl2 melanoma cells is listed as “approximately 40 fold”. Besides, in data set [3], the “Increase in caspase 3/7 activity vs vehicle (DMSO)” value was found to be 5 fold. For the same molecule, in the data set on SBcl2 cells (SBcl2, 5 µM), the “Proportion of sub-G1 population (fragmented DNA)” value is listed as “significantly higher”. Moreover, the Aqueous solubility entry in [4] was “moderate”. In addition, the Tolerability entry in the data set with mice is reported as “well-tolerated”. In addition, the “Cytostatic or cytotoxic effect on normal cells” value in [5] is reported as “not cytostatic or cytotoxic”. In data set [6], the “"Ras-specific" Cytotoxicity” value lay within 3 to 5 µM.
In the case of “carbobenzoxy-valyl-alanyl-aspartyl-[Omethyl]-fluoromethylketone [Z-VAD-FMK]”, the “B106-induced DNA fragmentation” value with SBcl2 cells (SBcl2 pretreated with 100 µM, B106 0.5 µM) was “significantly abrogated”. Besides, in data set [7], the “B106-induced caspase 3 cleavage (immunoblot)” value is given as “prevented”.
